TRPC6 inhibitor: blocks the mouse TRPC6 cation channel. hit rate 1.1% among 310,000. B-score at 10 µM. HEK293-TRPC6, membrane potential dye, ACh-evoked depolarization; active compounds read low;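 active means B-score under library mean minus 3 SD, initial fluorescence not abnormally high, positive integrated signal ratio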;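 further: B-score derived from integrated fluorescence ratio over the kinetic read; more negative B-score means stronger inhibition of depolarization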
TRPC4 PAM: TRPC4 (mouse) allosteric potentiation; Q9QUQ5; HEK293 TRPC4beta/mu-opioid, DAMGO EC20, Fluo-4 Ca2+ flux; active compounds read high; B-score at 10 µM; hit rate 0.42% among 310,000;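 active means B-score of calcium response area above 5 SD of library B-scores, with initial fluorescence ratio within 5 SD of library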;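 further: B-score of integrated fluorescence ratio over time as area under calcium response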
TRPC4 act: TRPC4 (mouse) channel activation | HEK293 TRPC4beta/mu-opioid, Fluo4 calcium fluorescence; active compounds read high | B-score at 10 µM | hit rate 0.49% among 310,000;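 active means B-score above 5 SD of library B-scores, and initial fluorescence ratio not above library mean plus 5 SD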;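 further: positive B-score marks a calcium rise read as TRPC4 activation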
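Test system: HEK293 cells stably co-expressing mouse TRPC4beta and mu-opioid receptor | Schedule: Fluo4 dye loading 45 min at room temperature, 110 s recording | Measured by: Kinetic Fluo4 calcium fluorescence, 5 s baseline at 1 Hz | Evaluation: B score of integrated ratio | Controls: Buffer (low) and maximal DAMGO (high)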
TRPC4 inh: inhibitors of mouse TRPC4 channel; B-score at 10 µM; hit rate 0.39% among 300,000; AID 2247; HEK293 TRPC4beta/mu-opioid, DAMGO-evoked Fluo4 calcium flux; active compounds read low;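 active means B-score over 3 SD under the library average, no early fluorescence shift, positive overall ratio signal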
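test system = HEK293 cells with stable TRPC4beta plus mu-opioid receptor expression | detection = Fluo4 Ca2+ flux fluorescence | read-out = integrated fluorescence ratio relative to baseline, converted to per-well B score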
TRPC6 act: activates the mouse TRPC6 cation channel | HEK293-TRPC6 membrane potential dye fluorescence; active compounds read high | Q61143 | hit rate 0.13% among 310,000 | B-score at 10 µM;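 active means B-score of the integrated fluorescence ratio above library mean plus 3 SD, and starting fluorescence ratio within library mean plus 5 SD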;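 further: higher score means more depolarization so channel activation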
Numbers without * were called inactive; i = inactive. Shown are actives, neighbours in structure and some others; about 2.3% of the full set was active somewhere.

SMILES	TRPC6 inhibitor	TRPC4 PAM	TRPC4 act	TRPC4 inh	TRPC6 act
COc1cc(OC)cc(-n2nnnc2SCC(=O)N2CCCC2)c1	i	i	i	i	i
Cc1cccc(Cn2c(C(C)(C)C)cc3cccnc32)c1	i	i	i	-6*	i
CCCCC1CCC(C(=O)N(C)CC(=O)Nc2cccc(F)c2)CC1 (centres undefined)	i	i	i	i	i
CCc1cccc(N(CC(=O)NC2CCCCC2)C(=O)c2csnn2)c1	i	i	i	i	i
C/C=C/Cn1c(SCCCc2ccccc2)nc2c1c(=O)[nH]c(=O)n2C	i	86*	i	i	i
CCOC(=O)c1cnc2c(Cl)cccc2c1NCCN1CCOCC1	i	i	i	i	i
CCC(=O)N1N=C(c2ccccc2)CC1c1ccccc1 (centres undefined)	i	i	i	i	i
CCC1CN(C(=O)Nc2ccc(C)cc2)c2cc(C)ccc2O1 (centres undefined)	i	i	i	-6*	i
NC(=O)c1ccccc1NC(=O)c1ccccc1Cl	i	i	i	i	i
Cc1cc(C)c2nc(N3CCC(C(=O)NCC4CCCO4)CC3)sc2c1 (centres undefined)	i	i	i	i	i
Cc1c(C)n(CCN(C)C)c2ncnc(NCc3ccccc3)c12	i	i	i	i	i
CCOC(=O)c1[nH]c(C)c(C(=O)OCc2ccccc2F)c1C	i	i	i	i	i
CCC(=O)N1CCN(c2ccccc2NC(=O)COc2ccc(C(C)C)cc2)CC1	i	11*	i	i	i
CC12CCCCN1CCCc1c2[nH]c2ccccc12 (centres undefined)	i	i	91*	i	i
Cc1nnc(NS(=O)(=O)c2ccc(Br)cc2)s1	i	i	i	i	i
Cn1c(CC(=O)Nc2ccccc2F)nnc1SCC(=O)Nc1nccs1	i	i	i	i	i
CCN1CCN(c2ccc(S(=O)(=O)N3CCOCC3)cc2NC(=O)c2ccccc2SC)CC1	i	i	175*	i	i
COc1ccc(/C=C(\C#N)C(=O)N2CCOCC2)cc1Br	i	14*	i	i	i
O=C(NC(=S)NNC(=O)[C@H]1C[C@@H]1c1ccccc1)c1cccc(F)c1	i	i	211*	i	i
O=C(C1CCCN(Cc2ccccc2)C1)N1CCc2ccccc2C1 (centres undefined)	i	i	160*	i	i
Cc1c(Cl)cccc1NC(=S)NCc1cccn1C	i	i	i	-6*	i
CN(C)CCN1C(=O)C2C(C(=O)Nc3cc(Cl)cc(Cl)c3)C3C=CC2(O3)C1C(=O)NC1CCCCC1 (centres undefined)	i	i	i	-7*	i
CCOc1ccc(CSC2=NCCN2)cc1[N+](=O)[O-]	i	11*	i	i	i
Cc1ccsc1/C=N/Nc1ncc(Cl)cc1Cl	i	10*	i	i	i
COc1ccc(OCC(=O)Nc2ccccc2N2CCN(C)CC2)cc1	i	i	i	-6*	i
SMILES	TRPC6 inhibitor	TRPC4 PAM	TRPC4 act	TRPC4 inh	TRPC6 act
Clc1ccccc1C1CC(c2ccccc2)=Nc2ccccc2N1 (centres undefined)	i	10*	i	i	i
Cc1[nH]c2ccccc2c1/C=N/NC(=O)c1cccc([N+](=O)[O-])c1	i	i	i	i	i
Cn1nc(C(=O)Nc2ccccc2N2CCCC2)c2ccccc2c1=O	i	i	i	i	i
CNc1nc(SCc2ccccc2Cl)nc2c1CCCC2	i	i	i	-6*	i
COc1ccc(C(=O)NC(=S)NNC(=O)c2cccc(C)c2)cc1	i	i	214*	i	i
CC(C)c1nnc(NC(=O)C2CCN(C(=O)Nc3ccc(Cl)cc3)CC2)s1	i	i	i	i	i
CN(C)CCOC(=O)c1sc2ccccc2c1Cl	i	i	92*	i	i
CCN1/C(=C/C=C/c2sc3ccccc3[n+]2CC)Sc2ccccc21	i	i	49*	i	i
CCOc1ccc(N=c2cc(-c3ccc(OC)cc3)oc3ccccc23)cc1	i	i	i	i	i
COc1ccc(N/C(C)=C2/C(=O)C(=O)N(CCO)C2c2ccc(Br)cc2)cc1 (centres undefined)	i	43*	123*	i	i
N#C/C(=C/c1ccc(N2CCCCCC2)o1)c1ccc(F)cc1	i	i	i	i	i
CC(C)N(CC(N)=O)C(=O)Cc1coc2cc3c(cc12)CCC3	i	13*	i	i	i
N=c1c(C(=O)NC2CCCCC2)cc2c(=O)n3ccccc3nc2n1Cc1ccco1	i	i	i	i	i
O=C(CCCCCl)Nc1c2c(nc3ccccc13)CCC2	i	i	i	i	i
Cc1cc(N2CCN(c3nc(-c4ccc([N+](=O)[O-])cc4)cs3)CC2)c2ccccc2n1	i	i	i	i	i
Cc1ccc(-c2cc(C(=O)Nc3cc(C)on3)c3ccccc3n2)cc1	i	i	i	i	i
Cc1nc(NC(=O)c2ccc(Br)o2)ccc1Br	i	i	i	i	i
CC1CCCCC1NS(=O)(=O)c1ccc(S(=O)(=O)N2CCCC2)cc1 (centres undefined)	i	49*	i	i	i
COc1ccc2c(c1)c1ncn(CCCN3CCOCC3)c(=O)c1n2C	i	13*	i	i	i
Cc1ccccc1OCC(=O)NNC(=S)NC(=O)c1ccco1	i	i	88*	i	i
O=C(Cc1ccccc1F)NC1CCCc2ccccc21 (centres undefined)	i	i	i	i	i
Cc1cc(-c2nnc(SCC(=O)Nc3ccc(C)c(C)c3)n2N)n[nH]1	i	i	i	i	i
COc1ccc(/C=C(\C#N)c2nc3ccccc3[nH]2)cc1O	i	i	i	i	i
O=C(Nc1ccccc1N1CCCCC1)C1CCN(S(=O)(=O)c2ccccc2C(F)(F)F)CC1	i	i	i	i	i
c1ccc2[nH]c(NCCCN3CCOCC3)nc2c1	i	i	i	i	i

High-throughput results: PubChem, Johns Hopkins Ion Channel Center
